proCasp3 act = activates human procaspase-3. P42574. activation, % at 8.5 µM. recombinant procaspase-3 D3A, Ac-DEVD-pNA absorbance 405 nm. 330,000 tested, 0.11% active;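 active = activation above the mean of all tested compounds plus 3 SD, cut at about 21% in these data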;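 also: 0% = DMSO alone and 100% = DMSO wells spiked with extra 5 µM PC-3 D3A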
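System: Procaspase-3 D3A mutant. Medium: Zinc-free 300 mM NaCl, 50 mM HEPES, 0.01% Triton X-100. Schedule: 1 h preincubation plus 2 h reaction at 25 °C. Measured by: 405 nm absorbance of p-nitroaniline, reads at 0 and 120 min. Read-out: percent activation relative to control range.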
Arrestin-AP2 inh = blocks beta-arrestin peptide binding to AP2 adaptin; FITC-arrestin peptide / GST-AP2 beads, flow cytometry; AP2 beta2 appendage carries R879A mutation; inhibition, % at 10 µM; 340,000 tested, 0.31% active;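 active = inhibition above a set limit, near 3 SD of compounds lacking own fluorescence, cut at about 54% in these data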;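 also: plate controls were DMSO wells for no effect and 5 µM unlabelled arrestin peptide for full effect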
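Measured by: flow cytometry, FL1 (488/535 nm); Material: AP2 appendage R879A on GSH beads; Evaluation: percent response; Timing: pre-incubation 12 min, peptide binding 1 h, room temperature; Also added: 50 nM FITC-arrestin peptide; Medium: PBS with 0.05% Tween 20 and 0.1% BSA.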
PLC-gamma1 inh = blocks human PLC-gamma1 enzyme activity; P19174; purified PLC-gamma1, fluorogenic substrate, fluorescence; inhibition, % at 12.2 µM; 370,000 tested, 0.84% active; in the data active = inhibition above about 9.5%
sPLA2-III inh = Inhibits HGIII-sPLA2 liposome hydrolysis, primary screen; AID 743126; inhibition, % at 12.2 µM; Q9NZ20; QFRET BODIPY PC-A2 liposome hydrolysis, fluorescence; 370,000 tested, 0.56% active;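 active = inhibition above mean plus 3 SD of compounds lying within the high and low control bounds, cut at about 19% in these data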;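 also: 0% = median of test compound wells and 100% = no enzyme DMSO wells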
procasp7 counter = activates human procaspase-7, counter-screen for procaspase-3 activators; 330,000 tested, 0.093% active; recombinant procaspase-7, Ac-DEVD-pNA absorbance 405 nm; D23A/D198A/D206A triple mutant, cannot self-cleave; scale: DMSO 0, 5 µM enzyme 100; AID 463210; activation, % at 8.5 µM; P55210;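 active = percent activation above the screen-wide mean plus 3 SD, cut at about 25% in these data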
Target sequence (P55210 whole entry D23A/D198A/D206A): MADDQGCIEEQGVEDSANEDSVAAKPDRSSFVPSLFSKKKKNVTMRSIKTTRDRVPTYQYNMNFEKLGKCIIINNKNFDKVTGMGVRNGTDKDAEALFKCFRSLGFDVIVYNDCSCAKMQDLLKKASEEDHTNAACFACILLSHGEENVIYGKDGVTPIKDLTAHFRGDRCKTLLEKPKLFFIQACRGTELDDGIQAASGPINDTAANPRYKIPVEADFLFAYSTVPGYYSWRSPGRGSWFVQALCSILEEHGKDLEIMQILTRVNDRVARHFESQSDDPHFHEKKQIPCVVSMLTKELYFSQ
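Assay system: Uncleavable procaspase-7 mutant enzyme; Input: 2 µM procaspase-7 mutant as dispensed; Also added: DEVD-pNA substrate; Medium: Zinc-free HEPES pH 7.4 with 300 mM NaCl, 0.01% Triton X-100; Timing: 1 h compound preincubation, 2 h substrate cleavage, 25 °C; Measured by: Epi-absorbance of released pNA at 405 nm, two timepoints.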
PLC-beta3 inh = inhibitors of human phospholipase C beta3; Q01970; inhibition, % at 12.2 µM; Purified PLC-beta3, fluorogenic substrate, fluorescence; 370,000 tested, 0.18% active; in the data active = inhibition above about 11%;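 also: 0% = median of compound wells on plate and 100% = full blocker control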
sPLA2 confirm = human GIII-sPLA2 inhibition, confirmation | inhibition, % at 12.2 µM | AID 743280 | recombinant hGIII-sPLA2, BODIPY PC-A2 QFRET fluorescence | 2,000 tested, 34% active | shares compounds with sPLA2-III inh;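 active = mean inhibition across triplicates above the hit cutoff set in the earlier primary screen, cut at about 19% in these data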;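 also: 0% = enzyme with DMSO and 100% = DMSO wells lacking enzyme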
535nm interf = 535nm fluorescence interference, HGIII-sPLA2 counter-screen | BODIPY FL product fluorescence interference, QFRET | shares compounds with sPLA2-III inh | inhibition, % at 12.2 µM | 2,000 tested, 8.5% active;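 active = average inhibition above the solvent-only control mean plus 3 SD, cut at about 6% in these data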;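 also: 0% = DMSO with substrate plus product and 100% = DMSO with substrate alone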
* marks the source's active call; other numbers are inactive results. Rows were chosen to be rich in hits. Some 1.9% of all compounds tested hit in one or more screens of this group.

Results for COc1ccc(NS(=O)(=O)c2cccc(C(=O)N3CCCC(C)C3)c2)cc1 (stereo not given) ?
proCasp3 act: 5.9; Arrestin-AP2 inh: 17.2; PLC-gamma1 inh: -3.5; sPLA2-III inh: -1.1; procasp7 counter: 4.0; PLC-beta3 inh: -3.7

Results for Cc1cc(C)nc(N/N=C/c2cccc3ccccc23)n1 ?
proCasp3 act: 5.0; Arrestin-AP2 inh: 6.9; PLC-gamma1 inh: -4.7; sPLA2-III inh: 19.2*; procasp7 counter: -2.2; PLC-beta3 inh: 0.6; sPLA2 confirm: -3.2; 535nm interf: -1.7

How did CN(C)S(=O)(=O)c1cccc(NC(=S)N/N=C/c2cccc(O)c2)c1 do in these assays?
proCasp3 act: 2.6; Arrestin-AP2 inh: 7.2; PLC-gamma1 inh: 0.9; sPLA2-III inh: -9.3; procasp7 counter: -2.1; PLC-beta3 inh: 5.9

How did COc1ccc(CC(N)c2csc(NC(=O)c3cc(C(C)(C)C)nn3Cc3ccccc3)n2)cc1 (stereo not given) do in these assays?
PLC-gamma1 inh: -2.7; sPLA2-III inh: 24.1*; PLC-beta3 inh: -0.2; sPLA2 confirm: 4.3; 535nm interf: -4.6

Results for CN(C)c1ccc(/C=C/c2ccc3ccccc3n2)cc1 ?
proCasp3 act: 12.0; Arrestin-AP2 inh: 16.2; procasp7 counter: 24.7

Results for O=C1CN(c2nc(-c3ccccc3)c3cc(Cl)ccc3n2)c2ccccc2N1 ?
proCasp3 act: 1.9; Arrestin-AP2 inh: 11.6; PLC-gamma1 inh: -1.2; sPLA2-III inh: 20.6*; procasp7 counter: 2.9; PLC-beta3 inh: -5.1; sPLA2 confirm: -8.3; 535nm interf: -2.9

How did Cc1ncc(CO)c(/C=N/Nc2ccc(C(F)(F)F)cn2)c1O do in these assays?
proCasp3 act: -6.5; Arrestin-AP2 inh: 1.9; PLC-gamma1 inh: -110.6; sPLA2-III inh: 0.9; procasp7 counter: 7.8; PLC-beta3 inh: -151.4

How did Cc1cccc(OCC(=O)Nc2sc3c(c2C#N)CCC3)c1 do in these assays?
proCasp3 act: -4.1; Arrestin-AP2 inh: 0.2; PLC-gamma1 inh: 3.7; sPLA2-III inh: 22.6*; procasp7 counter: -1.4; PLC-beta3 inh: -0.6; sPLA2 confirm: 15.6; 535nm interf: -6.6

Results for CCCCCn1nnnc1C1(C)CCSCC(=O)N1Cc1ccco1 (stereo not given) ?
PLC-gamma1 inh: 2.3; sPLA2-III inh: 8.1; PLC-beta3 inh: 6.8

Results for COc1ccccc1C1Nc2cccc3cccc(c23)N1 ?
proCasp3 act: 4.3; Arrestin-AP2 inh: 39.1; PLC-gamma1 inh: -11.9; sPLA2-III inh: 21.1*; procasp7 counter: -20.0; PLC-beta3 inh: -16.1; sPLA2 confirm: 33.8*; 535nm interf: 11.5*

How did O=C(NNC(=S)Nc1ccc(Br)cc1)c1ccc(N2CCOCC2)c([N+](=O)[O-])c1 do in these assays?
proCasp3 act: -3.5; Arrestin-AP2 inh: 9.4; PLC-gamma1 inh: 2.2; sPLA2-III inh: 24.5*; procasp7 counter: -17.9; PLC-beta3 inh: 0.2; sPLA2 confirm: 30.1*; 535nm interf: 11.2*

Results for COC(=O)C1=CN(Cc2ccccc2)C=C(C(=O)OC)C1c1ccc(O)c(OC)c1 ?
proCasp3 act: -4.5; Arrestin-AP2 inh: 33.4; PLC-gamma1 inh: -7.3; sPLA2-III inh: -10.6; procasp7 counter: -1.7; PLC-beta3 inh: -20.4

Results for COc1ccc(C2=Cc3ccc(OC(C)=O)cc3OC2)cc1 ?
Arrestin-AP2 inh: -1.7; PLC-gamma1 inh: -116.9; sPLA2-III inh: -5.0; PLC-beta3 inh: -161.2

What do the screens show for `NC(=S)N/N=C1\CC(c2ccc3c(c2)OCCO3)Oc2ccc(F)cc21` (stereo not given)?
proCasp3 act: -9.1; Arrestin-AP2 inh: -9.7; PLC-gamma1 inh: -1.3; sPLA2-III inh: 20.9*; procasp7 counter: -4.7; PLC-beta3 inh: -10.5; sPLA2 confirm: 9.9; 535nm interf: -2.1

Screening data: PubChem, several laboratories
